# Legend:
# [1] = test system: Human immunodeficiency virus 1; experiment: Inhibition of viral infection in HIV-1 (RF)-infected MT-2 cells with an oligonucleotide-based sandwich hybridization assay.; assay type: functional, MT2
# Method in brief: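 Uninfected MT-2 cells were preincubated for 30 min with serial dilutions of compound, then infected with HIV-1 RF and cultured for 3 days at 37 °C, 5% CO2. Lysates were assayed for viral RNA by microtiter oligonucleotide sandwich hybridization.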
# [2] = Bioavailability as maximal plasma concentration in dogs; assay type: ADME, organism-based, Canis lupus familiaris; settings: dog
# Method in brief: (§1)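 Dogs received an oral dose of 10 mg/kg. Cmax is the observed peak plasma concentration after the oral dose. Oral bioavailability is the dose-normalized ratio AUC(po)/AUC, with the plasma concentration–time area taken from zero to infinity.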
# [3] = Bioavailability in dog; assay type: ADME, organism-based, Canis lupus familiaris; settings: in vivo; method in brief: as §1
# [4] = (§2) Bioavailability as maximal plasma concentration in rats; assay type: ADME, organism-based; settings: rat
# Method in brief: (§3)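 Rats (n = 4/group) were given an oral dose of 10 mg/kg in a propylene glycol / poly(ethylene glycol) 400 / water formulation. Cmax is the observed peak plasma concentration after the oral dose. F% is AUC(po)/AUC, with AUC taken from time zero to infinity and normalized for dose.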
# [5] = Bioavailability in rat; assay type: ADME, organism-based; settings: in vivo; method in brief: as §3
# [6] = biological target: Human immunodeficiency virus type 1 protease (Human immunodeficiency virus 1, UniProt Q72874); experiment: Inhibitory activity against HIV-1 protease
# Method in brief: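 HIV-1 protease Ki from cleavage of a fluorescent peptide substrate, products resolved by HPLC. Inhibitor was tested at four concentrations spanning 0.1–10 000 nM, the range chosen per inhibitor.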
# [7] = as §2; assay type: ADME, organism-based; settings: rat; method in brief: as §3; remark: listed apart in the source
# [8] = Human immunodeficiency virus 1, MT2
compound,measurement,setting,value
O=C1N(Cc2cccc(O)c2)[C@H](Cc2ccccc2)[C@H](O)[C@@H](O)[C@@H](Cc2ccccc2)N1Cc1cccc(O)c1,IC90,[1]; [8],54 nM
same,Cmax,[2],2000 nM
same,bioavailability,[3],16%
same,Cmax,[4],810 nM
same,bioavailability,[5],30%
same,Ki,[6],0.12 nM
O=C1N(CC2CC2)[C@H](Cc2ccccc2)[C@H](O)[C@@H](O)[C@@H](Cc2ccccc2)N1CC1CC1,IC90,[1]; [8],1800 nM
same,Cmax,[2],9200 nM
same,bioavailability,[3],48%
same,Cmax,[4],4300 nM
same,bioavailability,[5],100%
O=C1N(Cc2cccc(CO)c2)[C@H](Cc2ccccc2)[C@H](O)[C@@H](O)[C@@H](Cc2ccccc2)N1Cc1cccc(CO)c1,IC90,[1]; [8],38 nM
same,Cmax,[4],830 nM
same,bioavailability,[5],18%
same,Ki,[6],0.14 nM
O=C1N(Cc2ccc(CO)cc2)[C@H](Cc2ccccc2)[C@H](O)[C@@H](O)[C@@H](Cc2ccccc2)N1Cc1ccc(CO)cc1 [DMP-323],IC90,[1],57 nM
same,Cmax,[2],2800 nM
same,bioavailability,[3],37%
same,Cmax,[4],780 nM
same,bioavailability,[5],27%
O=C1N(Cc2cccc(O)c2)[C@H](Cc2ccccc2)[C@H](O)[C@@H](O)[C@@H](Cc2ccccc2)N1Cc1ccc2ccccc2c1,IC90,[1]; [8],145 nM
same,Cmax,[2],2700 nM
same,Cmax,[4],960 nM
same,Cmax,[7],960 nM
same,Ki,[6],0.33 nM
O=C1N(Cc2ccc(O)cc2)[C@H](Cc2ccccc2)[C@H](O)[C@@H](O)[C@@H](Cc2ccccc2)N1Cc1ccc(O)cc1,IC90,[1]; [8],32 nM
same,Cmax,[4],390 nM
same,bioavailability,[5],22%
same,Ki,[6],0.12 nM
